Hits are enriched below; roughly 2.3% of the tested compounds scored in any of these assays.
TRPC4 block: inhibitors of mouse TRPC4 channel, primary screen, Fluo4 calcium, HEK293 TRPC4beta/mu-opioid cells. Short transient receptor potential channel 4 (Mus musculus), Q9QUQ5. DAMGO-evoked Fluo4 calcium flux; stronger effect = lower value. B-score at 10 µM. 0.39% of 300,000 active. AID 2247, 2010;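 active = B-score over 3 SD under the library average, no early fluorescence shift, positive overall ratio signal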
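Material: HEK293 cells with stable TRPC4beta plus mu-opioid receptor expression; probe or stimulus: DAMGO in two steps, submaximal then maximal; technique: Fluo4 calcium fluorescence by kinetic imaging, 5 s 1 Hz baseline; measure: integrated fluorescence ratio relative to baseline, converted to per-well B score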
TRPC6 inh: mouse TRPC6 channel inhibitors, primary screen, cell-based, HEK293, membrane potential dye | 1.1% of 310,000 active | AID 2553, 2010 | B-score at 10 µM | ACh-evoked depolarization; stronger effect = lower value | Short transient receptor potential channel 6 (Mus musculus), Q61143;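 active = B-score under library mean minus 3 SD, initial fluorescence not abnormally high, positive integrated signal ratio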;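 also: B-score derived from integrated fluorescence ratio over the kinetic read; more negative B-score means stronger inhibition of depolarization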
Target sequence (Q61143 whole entry, looked up): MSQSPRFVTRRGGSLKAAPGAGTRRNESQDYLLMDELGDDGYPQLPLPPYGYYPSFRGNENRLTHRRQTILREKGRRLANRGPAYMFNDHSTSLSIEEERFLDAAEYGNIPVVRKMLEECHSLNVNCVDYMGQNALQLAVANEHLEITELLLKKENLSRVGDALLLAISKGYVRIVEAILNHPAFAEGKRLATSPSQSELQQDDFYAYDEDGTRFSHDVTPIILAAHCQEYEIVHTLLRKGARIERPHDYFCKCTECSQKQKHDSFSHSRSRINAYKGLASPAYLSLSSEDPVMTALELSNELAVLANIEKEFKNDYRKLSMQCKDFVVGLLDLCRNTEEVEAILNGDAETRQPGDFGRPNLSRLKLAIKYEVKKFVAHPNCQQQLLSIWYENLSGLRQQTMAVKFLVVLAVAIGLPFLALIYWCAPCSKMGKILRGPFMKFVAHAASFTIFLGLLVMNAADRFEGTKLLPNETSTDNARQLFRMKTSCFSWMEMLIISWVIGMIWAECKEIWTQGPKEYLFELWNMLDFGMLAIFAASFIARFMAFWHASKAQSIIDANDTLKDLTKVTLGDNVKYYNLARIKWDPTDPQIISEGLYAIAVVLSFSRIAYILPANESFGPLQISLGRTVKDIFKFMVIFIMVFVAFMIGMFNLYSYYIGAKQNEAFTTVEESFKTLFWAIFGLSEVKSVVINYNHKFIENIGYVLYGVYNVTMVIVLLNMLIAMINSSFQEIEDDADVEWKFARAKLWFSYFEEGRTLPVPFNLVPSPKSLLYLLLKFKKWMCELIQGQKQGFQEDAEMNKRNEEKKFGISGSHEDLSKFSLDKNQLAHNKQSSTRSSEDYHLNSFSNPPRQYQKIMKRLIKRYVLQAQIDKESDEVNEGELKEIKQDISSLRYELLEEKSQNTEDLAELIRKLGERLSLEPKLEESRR
TRPC4 PAM: positive allosteric modulators of TRPC4, primary screen, cell-based, mouse TRPC4beta, HEK293 mu-opioid, Fluo-4 calcium; Short transient receptor potential channel 4 (Mus musculus), Q9QUQ5; B-score at 10 µM; DAMGO EC20, Fluo-4 Ca2+ flux; stronger effect = higher value; 0.42% of 310,000 active;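 active = B-score of calcium response area above 5 SD of library B-scores, with initial fluorescence ratio within 5 SD of library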;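 also: B-score of integrated fluorescence ratio over time as area under calcium response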
TRPC6 act: mouse TRPC6 channel activators, primary screen, cell-based, HEK293, membrane potential dye | 0.13% of 310,000 active | Short transient receptor potential channel 6 (Mus musculus), Q61143 | B-score at 10 µM | AID 2550, 2010 | HEK293-TRPC6 membrane potential dye fluorescence; stronger effect = higher value;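 active = B-score of the integrated fluorescence ratio above library mean plus 3 SD, and starting fluorescence ratio within library mean plus 5 SD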;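 also: higher score means more depolarization so channel activation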
TRPC4 agonist: activators of mouse TRPC4 channel, primary screen, Fluo4 calcium, HEK293 TRPC4beta/mu-opioid cells | Short transient receptor potential channel 4 (Mus musculus), Q9QUQ5 | Fluo4 calcium fluorescence; stronger effect = higher value | B-score at 10 µM | 0.49% of 310,000 active;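 active = B-score above 5 SD of library B-scores, and initial fluorescence ratio not above library mean plus 5 SD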;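 also: positive B-score marks a calcium rise read as TRPC4 activation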
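Assay system – TRPC4beta and mu-opioid receptor HEK293 stable cells · Measured by – Fluo4 fluorescence, kinetic · Schedule – dye loading 45 min room temperature, 110 s kinetic read · Read-out – B-scored integrated calcium fluorescence ratio · Controls – buffer and maximal DAMGO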
Yeast superoxide: reduction of superoxide in aged yeast, primary screen, HTS; 0.18% of 330,000 active; superoxide response (% of plate mean), % at 10 µM; S. cerevisiae aged cells, superoxide DHE fluorescence; stronger effect = lower value; AID 2690, 2010;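 active = superoxide response under a set limit, about three screen SD below normal, cut at about 65% in these data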;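 also: yeast aged for seven days with compound at 30 °C before DHE staining; 100% = average MFI of all compound-treated wells on the plate with controls excluded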
Superoxide pick: superoxide lowering in aged yeast cells, confirmation, cherry picked compounds | shares compounds with Yeast superoxide | S. cerevisiae aging, superoxide DHE fluorescence; stronger effect = lower value | superoxide response (% of plate), % at 10 µM | 1% of 850 active;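 active = superoxide signal below 65% of the plate average of sample wells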;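 also: cells aged with compound for 7 days at 30 degrees C before staining; 100% equals mean DHE fluorescence of all compound wells on the plate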
DHE counter: DHE quenching or ROS scavenging interference in aged yeast, artefact control for yeast caloric restriction mimetic project, S. cerevisiae BY4741, flow cytometry | shares compounds with Yeast superoxide | DHE fluorescence; stronger effect = lower value | fluorescence response, % at 10 µM | 850 tested, under 10 active;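 active = fluorescence response below 15%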;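 also: percent of the mean fluorescence averaged over all compound wells on the plate; lower means stronger quenching of DHE signal or ROS scavenging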
Starred values were filed as active, the others as inactive; i = inactive; · = not tested or not shown.

SMILES	TRPC4 block	TRPC6 inh	TRPC4 PAM	TRPC6 act	TRPC4 agonist	Yeast superoxide	Superoxide pick	DHE counter
CCOC(=O)C1CCCN(C(=O)/C=C/c2ccc([N+](=O)[O-])cc2)C1 (stereo not given)	i	i	i	i	i	110	·	·
COc1ccccc1Oc1ccc2c(c1)C(=O)N(CC(=O)O)C2=O	i	i	i	i	i	40*	102	91
O=C(Nc1cc(Cl)cc(Cl)c1)c1cnn2cccnc12	i	i	i	i	i	109	·	·
CCOC(=O)C(CC)n1cnc2c(nnn2-c2cccc(OC)c2)c1=O (stereo not given)	i	i	i	i	i	65*	107	95
NS(=O)(=O)c1ccc(CCNC(=O)C(=O)NCC2OCCN2S(=O)(=O)c2cc(F)ccc2F)cc1 (stereo not given)	i	i	i	i	i	63*	97	101
CCCCn1c(=N)n(CC(=O)c2ccc(Br)s2)c2ccccc21	i	i	i	i	i	106	·	·
CCN(CC)S(=O)(=O)c1ccc(N2CCOCC2)c(NC(=O)c2ccccc2)c1	i	i	i	i	i	103	·	·
CCOC(=O)c1ccc(NC(=O)Nc2ccn(C)n2)cc1	i	i	i	i	i	63*	103	96
Nc1nc(SCc2ccc(Br)cc2)n[nH]1	i	i	i	i	i	49*	102	92
O=c1cc2c(nn1Cc1ccc(F)cc1)-c1ccccc1CC2	-7*	i	11*	i	i	59*	97	88
O=C(O)C1CCCN1S(=O)(=O)c1ccc(Cl)cc1 (stereo not given)	i	i	i	i	i	95	107	98
CSc1ncc(Cl)c(C(=O)Nc2cccc(C)c2)n1	i	i	i	i	i	96	101	90
CN(CC(O)Cn1c2ccccc2c2ccccc21)S(C)(=O)=O (stereo not given)	i	i	i	i	i	101	101	97
COc1cc(C)c(Br)cc1S(=O)(=O)N1CCCC1	i	i	i	i	i	102	100	95
CCOC(=O)C1=C(Nc2cccc(Cl)c2)OCC1=O	i	i	i	i	i	117	·	·
OCCN(CC#CC(O)(c1ccccc1)c1cccc(F)c1)CCO (stereo not given)	i	i	i	i	i	98	·	·
OC(CN1CCCCC1)Cn1c2ccccc2c2ccccc21 (stereo not given)	i	i	i	i	i	46*	95	102
CN(c1ccccc1)S(=O)(=O)c1ccccc1Br	·	·	·	·	·	85	87	89
O=C(NC1CCCCC1)C(c1ccncc1)N(C(=O)c1csnn1)c1ccccc1F (stereo not given)	i	i	i	i	i	65*	92	99
N#Cc1ccc(NC(=O)CN2CCN(c3ccccn3)CC2)cc1	i	i	i	i	i	98	97	102
COc1ccc(N2CC(C(=O)N[C@@H](C)C(=O)NC(C)c3ccccc3)CC2=O)cc1 (stereo not given in full)	i	i	i	i	i	113	·	·
OC(COCC(F)(F)C(F)(F)C(F)(F)C(F)F)Cn1c2ccc(Cl)cc2c2cc(Cl)ccc21 (stereo not given)	i	i	i	i	i	97	109	93
CCn1c2ccccc2c2cc(NC(=O)CC(C)=O)ccc21	i	i	i	i	i	95	101	93
N#Cc1c(NCc2ccccc2)ccnc1NCc1cccnc1	i	i	i	i	i	101	·	·
Cc1nc2cc(-c3ccc(F)cc3)[nH]n2c(=O)c1C	i	i	i	i	i	95	108	94
SMILES	TRPC4 block	TRPC6 inh	TRPC4 PAM	TRPC6 act	TRPC4 agonist	Yeast superoxide	Superoxide pick	DHE counter
CC(C)Nc1ncnc2c1cnn2-c1ccc(Cl)cc1	i	i	i	i	i	98	90	91
CCOc1ccccc1C(=O)N1CCN(c2cccc(Cl)c2)CC1	i	i	i	i	i	119	98	91
Cc1cc(C)c(S(=O)(=O)NCC2CCC(C(=O)NCCCN3CCC(C)CC3)CC2)c(C)c1 (stereo not given)	i	i	i	i	i	94	·	·
CCCc1cc(=O)n2[nH]c(-c3ccc(Cl)cc3)cc2n1	i	i	i	i	i	100	108	124
Nc1c(NCc2ccccc2)c(=O)c1=O	i	i	i	i	i	63*	96	91
N#Cc1c(F)cccc1NCc1cccnc1	i	i	i	i	i	56*	97	94
Cc1cc(-c2n[nH]c(=S)n2/N=C/c2cccc([N+](=O)[O-])c2)n[nH]1	i	i	i	i	i	94	·	·
COc1cc(CO)c(Br)cc1OCC(=O)Nc1ccccc1C	i	i	i	i	i	64*	105	102
CN1C(=O)CCC(CCC(=O)O)(c2ccccc2O)C1=O (stereo not given)	i	i	i	i	i	63*	103	106
CN(C)c1nc(Oc2ccc(C(=O)OCC(=O)Nc3ccccc3)cc2)nc(N(C)C)n1	i	i	i	i	i	92	·	·
COc1ccc(CN2CCN(Cc3ccc(Br)cc3)CC2)c(OC)c1OC	i	i	i	i	i	46*	94	89
CC1C(=O)NN=C1C(=O)N/N=C\c1ccc(O)cc1O (stereo not given)	i	i	i	i	i	60*	94	94
COC(=O)C1CN(C(=O)C(C)Oc2ccccc2Cl)c2ccccc2O1 (stereo not given)	i	i	i	i	i	64*	101	102
COCCCN1C(=O)N(c2ccccc2)C(=O)C1CC(=O)Nc1ccc(F)cc1 (stereo not given)	i	i	i	i	i	62*	95	90
O=C(CSc1ccc(-c2cccnc2)nn1)Nc1ccccc1C(F)(F)F	i	i	i	i	i	92	101	91

High-throughput results as filed in PubChem BioAssay.
